# Activity calls are given as the source filed them.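 Rule for the calls, unless noted: active = GFP response above 150% of the DMSO level; inconclusive = fewer than 70 events counted for a yeast strain; inactive = the rest.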
# Legend:
# [1] = RPL19A-GFP modulators, yeast TOR pathway, confirmation, cell-based, S. cerevisiae, flow cytometry, cherry picks, mother/daughter gates (AID 2270;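 active = GFP response below 50% of the DMSO control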); settings: S. cerevisiae RPL19A-GFP strain, 3 h, at 10 µM, stronger effect = lower value, 100 = same GFP as DMSO wells
# [2] = LAP4-GFP expression modulators in yeast, confirmation, cell-based, cherry picks, flow cytometry, mother/daughter gates (AID 2271;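 active = GFP response above 150% of the DMSO control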;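 note: ratio of sample to DMSO plate mean so 100% equals DMSO level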); settings: S. cerevisiae LAP4-GFP strain, 3 h, at 10 µM, stronger effect = higher value, 100 means same as DMSO control
# Method in brief: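 material = Alexa 633-stained baker's yeast GFP-fusion strain | amount = 0.2 OD600 cells | schedule = 30 °C, 3 h compound incubation, rotating | signal = GFP by flow cytometry | measure = per-gate (all, mother, daughter) GFP response vs DMSO | controls = positive rapamycin (400 ng/mL), negative DMSO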
# [3] = modulators of MEP2-GFP levels in yeast, confirmation, S. cerevisiae, flow cytometry GFP, cherry picks (AID 2272;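 active = GFP response above 150% of the DMSO control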;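 note: ratio of well signal to plate DMSO mean so 100% equals DMSO level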); settings: S. cerevisiae MEP2-GFP strain, 3 h, at 10 µM, stronger effect = higher value
# [4] = AGP1-GFP expression modulators, hit retest, confirmation, cell-based, flow cytometry, S. cerevisiae, cherry picks (AID 2273);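 note: median GFP channel fluorescence over the whole cell population gate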; settings: S. cerevisiae AGP1-GFP strain, 3 h, at 10 µM
# [5] = modulators of CIT2-GFP expression in yeast, confirmation, S. cerevisiae, GFP fusion, cherry picks, mother/daughter gates (AID 2274); settings: S. cerevisiae CIT2-GFP strain, flow cytometry, 3 h, at 10 µM, stronger effect = higher value
# [6] = measured here: daughter cell gate
# [7] = measured here: mother cell gate
# [8] = measured here: daughter cell gate response
# [9] = measured here: mother cell gate response
SMILES,GFP response vs DMSO [1],"GFP response vs DMSO [1, 6]","GFP response vs DMSO [1, 7]",GFP response relative to DMSO [2],"GFP response relative to DMSO [2, 8]","GFP response relative to DMSO [2, 9]",GFP response vs DMSO [3],"GFP response, % of DMSO [4]","GFP response, % of DMSO [5]","GFP response, % of DMSO [5, 6]","GFP response, % of DMSO [5, 7]"
O=[N+]([O-])c1ccc(S(=O)(=O)c2ccccc2)nc1,84.5% (inactive),96.4%,77.4%,176% (active),156%,174%,126% (inactive),114% (inactive),108% (inactive),131%,91.5%
COc1ccc(/C=C/C(=O)c2c(O)cc(C)oc2=O)c(OC)c1,104% (inactive),101%,103%,102% (inactive),101%,103%,103% (inactive),100% (inactive),95.9% (inactive),95.6%,90.7%
Cc1ccc(C(=O)O/N=C(\N)Cc2cccs2)c(Cl)c1,104% (inactive),102%,99.3%,125% (inactive),114%,123%,105% (inactive),70.7% (inactive),129% (inactive),117%,129%
Cc1ccc2[nH]c(C)c(/C=C/c3cc[n+](C)cc3)c2c1,118% (inactive),120%,117%,198% (active),210%,190%,268% (active),122% (inactive),223% (active),241%,211%
Cc1ccc(N2C(=O)C3C4C=CC(CNC(=S)Nc5ccc(Cl)cc5)(O4)C3C2=O)cc1 (configuration not stated),102% (inactive),101%,100%,101% (inactive),103%,102%,102% (inactive),102% (inactive),99.1% (inactive),98.1%,97.7%
Cc1c([N+](=O)[O-])cnc(Sc2ccccc2)c1[N+](=O)[O-],100% (inactive),96.9%,98.9%,124% (inactive),120%,127%,102% (inactive),97.6% (inactive),101% (inactive),101%,99.7%
CCCC(=O)Nc1ccc(NC(=O)c2cc3ccccc3o2)c(OC)c1,98.8% (inactive),98.4%,98%,98.2% (inactive),99.1%,98.4%,103% (inactive),102% (inactive),97.3% (inactive),99.2%,87%
O=c1c2ccccc2nc(-c2ccccc2)n1CCN1CCOCC1,101% (inactive),102%,101%,97% (inactive),97.5%,98.4%,101% (inactive),106% (inactive),98.8% (inactive),95.6%,96.8%
CN1/C(=C\C(=O)c2cccc(S(=O)(=O)N3CCCCC3)c2)C(C)(C)c2ccccc21,96.8% (inactive),97.6%,97.2%,95.4% (inactive),97.6%,94%,100% (inactive),97.2% (inactive),98.3% (inactive),99.1%,98.5%
COc1ccc(N=Cc2cc(Cc3ccccc3Cl)cc([N+](=O)[O-])c2O)cc1OC,93.4% (inactive),93%,86.5%,142% (inactive),114%,147%,120% (inactive),96.7% (inactive),96.5% (inactive),86.7%,96.6%
N/C(=N\OC(=O)c1ccccc1Cl)c1ccc(Cl)cc1,101% (inactive),101%,101%,135% (inactive),115%,135%,108% (inactive),77.2% (inactive),130% (inactive),117%,132%
CCCc1[nH]nc2c1C(c1cc(OC)cc(OC)c1)C(C#N)=C(N)O2 (configuration not stated),101% (inactive),99.8%,101%,103% (inactive),100%,106%,102% (inactive),100% (inactive),95.2% (inactive),93.2%,95.5%
CCN(CC(O)Cn1c2ccccc2c2ccccc21)S(=O)(=O)c1ccc(F)cc1 (configuration not stated),96% (inactive),96.5%,96.7%,108% (inactive),107%,108%,97.5% (inactive),95.8% (inactive),96.4% (inactive),96.4%,94.5%
O=C1CCN(S(=O)(=O)c2ccccc2)C2CCCCC12 (configuration not stated),98% (inactive),97.8%,98.1%,102% (inactive),102%,100%,106% (inactive),100% (inactive),108% (inactive),104%,101%
Cc1ccc(NC(=S)N2CCSC2c2cccs2)cc1 (configuration not stated),98.5% (inactive),98.1%,97.8%,97.7% (inactive),99%,97.4%,108% (inactive),101% (inactive),103% (inactive),99.3%,103%
Nc1cc(N)nc(SCC(=O)N2CCc3ccccc32)n1,100% (inactive),101%,99.7%,97.9% (inactive),97.6%,96.1%,105% (inactive),98.5% (inactive),101% (inactive),101%,101%
COc1ccc(C(=O)/C=C2/C(=O)Nc3ccccc32)cc1,86.7% (inactive),88.1%,82.7%,133% (inactive),122%,139%,96.2% (inactive),95.4% (inactive),98.3% (inactive),97.2%,91.4%

# Source: PubChem BioAssay
